Publication PMC12248229 (PeerJ, 2025)

Tests used:
[1] = cited from earlier work
in vivo = format: in vivo, Sprague-Dawley (SD) rats; conditions: for half-life: t1/2, rats
[2] = test system: patients with chronic kidney disease; conditions: diverse group of patients with chronic kidney disease, ref Fauchier, Fauchier & Angoulvant, 2021, Herrington et al., 2023, Santos-Gallego et al., Wanner et al., 2016; cited from earlier work
Ugt1a7 = test: qRT-PCR mRNA expression in rat liver and intestine after 7 days of dosing; format: in vivo; conditions: after multiple doses
Summary of the method: (§1)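 Rats (n = 6/group) gavaged daily for 7 days with test compound: 2.5 or 1 mg/kg in 0.5% CMC-Na, or 100 mg/kg in 0.5% CMC-Na with 5% DMSO. Liver and intestine harvested under chloral hydrate and stored at −80 °C. TRNzol RNA extraction; 1 μg RNA reverse-transcribed. qPCR: 95 °C 15 min, then 40 cycles of 95 °C 10 s/60 °C 32 s. […] reference; 2^−ΔΔCT.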

[3] = Stability of analytes in rat plasma; format: physicochemical; conditions: n = 6
P-gp = test: qRT-PCR mRNA expression in rat liver and intestine after 7 days of dosing; format: in vivo; conditions: after multiple doses
Summary of the method: as §1

Oatp1b2 = test: qRT-PCR mRNA expression in rat liver after 7 days of dosing; format: in vivo; conditions: after multiple doses
Summary of the method: as §1

[4] = rats, coadministered with sorafenib, versus control group
[5] = rats, empagliflozin […] after sorafenib 100 mg/kg for 7 consecutive days, n = 6
[6] = Autosampler (15 °C) for 6 h, nominal 15 ng/mL
[7] = Autosampler (15 °C) for 6 h, nominal 800 ng/mL
[8] = Autosampler (15 °C) for 6 h, nominal 1,500 ng/mL
[9] = Room temperature for 4 h, nominal 15 ng/mL
[10] = Room temperature for 4 h, nominal 800 ng/mL
[11] = Room temperature for 4 h, nominal 1,500 ng/mL
[12] = Three freeze–thaw cycles (−80 °C to 25 °C), nominal 15 ng/mL
[13] = Three freeze–thaw cycles (−80 °C to 25 °C), nominal 800 ng/mL
[14] = Three freeze–thaw cycles (−80 °C to 25 °C), nominal 1,500 ng/mL
[15] = −80 °C for 30 days, nominal 15 ng/mL
[16] = −80 °C for 30 days, nominal 800 ng/mL
[17] = −80 °C for 30 days, nominal 1,500 ng/mL

OC[C@H]1O[C@@H](c2ccc(Cl)c(Cc3ccc(O[C@H]4CCOC4)cc3)c2)[C@H](O)[C@@H](O)[C@@H]1O [Empagliflozin]
systemic exposure of each metabolite, of the total drug-related material ([1]; after oral administration, no reference given): less than 10%
time to highest levels in the body ([1]; following a single oral dose, ref Scheen, 2014): 1.0 to 2.0 h
dose eliminated in urine unchanged ([1]; ref Scheen, 2014): 11–19%
AUC(0-t) (in vivo; Sprague-Dawley, rat, in vivo, po, […], AUC0–t, rats, empagliflozin […] after sorafenib 100 mg/kg for 7 consecutive days, n = 6): 0.563 ± 0.11 µg·h/mL
AUC(0-inf) (in vivo; Sprague-Dawley, rat, in vivo, po, […], AUC0–∞, rats, empagliflozin […] after sorafenib 100 mg/kg for 7 consecutive days, n = 6): 0.586 ± 0.104 µg·h/mL
Cmax (in vivo; Sprague-Dawley, rat, in vivo, po, […], Cmax, rats, empagliflozin […] after sorafenib 100 mg/kg for 7 consecutive days, n = 6): 0.231 ± 0.0785 µg/mL
MRT last (in vivo; Sprague-Dawley, rat, in vivo, po, […], MRT0–t, rats, empagliflozin […] after sorafenib 100 mg/kg for 7 consecutive days, n = 6): 2.86 ± 0.21 h
MRT inf (in vivo; Sprague-Dawley, rat, in vivo, po, […], MRT0–∞, rats, empagliflozin […] after sorafenib 100 mg/kg for 7 consecutive days, n = 6): 3.44 ± 0.52 h
Tmax (in vivo; Sprague-Dawley, rat, in vivo, po, […], rats, empagliflozin […] after sorafenib 100 mg/kg for 7 consecutive days, n = 6): 0.4 ± 0.17 h
Tmax (in vivo; Sprague-Dawley, rat, in vivo, po, […], rats, empagliflozin […] oral, alone, n = 6): 0.28 ± 0.12 h
half-life (in vivo; Sprague-Dawley, rat, in vivo, po, […], empagliflozin […] after sorafenib 100 mg/kg for 7 consecutive days, n = 6): 3.14 ± 1.09 h
half-life (in vivo; Sprague-Dawley, rat, in vivo, po, […], empagliflozin […] oral, alone, n = 6): 5.03 ± 2.29 h
difference in Cmax of empagliflozin (higher than control) (in vivo; rats receiving both drugs versus control group): not statistically significant
decrease of Vz/F of empagliflozin (in vivo; [4]): 50.68%
increase of AUC0–t of empagliflozin (in vivo; [4]): 44.65%
increase of AUC0–∞ of empagliflozin (in vivo; [4]): 30.59%
CLz (in vivo; [5]): 4.38 ± 0.75 L/h/kg
Vz (in vivo; [5]): 20.18 ± 8.16 L/kg
Vz (in vivo; rats, empagliflozin […] oral, alone, n = 6): 40.92 ± 16.03 L/kg
lowering of the occurrence of cardiovascular death events [2]: 18%
inhibition of mRNA expression of Ugt1a7 (Ugt1a7; rat intestine): no significant inhibition
decrease of mRNA expression of Ugt1a7 (Ugt1a7; rat liver): 40.07%
Stability: Accuracy (RE%) [3, 6]: 4.78%
Stability: Mean ± SD measured concentration [3, 6]: 15.72 ± 0.78 ng/mL
Stability: Accuracy (RE%) [3, 7]: 6.63%
Stability: Mean ± SD measured concentration [3, 7]: 853.00 ± 50.88 ng/mL
Stability: Accuracy (RE%) [3, 8]: 3.89%
Stability: Mean ± SD measured concentration [3, 8]: 1,558.33 ± 99.48 ng/ml
Stability: Accuracy (RE%) [3, 9]: −0.67%
Stability: Mean ± SD measured concentration [3, 9]: 14.90 ± 0.91 ng/mL
Stability: Accuracy (RE%) [3, 10]: 4.71%
Stability: Mean ± SD measured concentration [3, 10]: 837.67 ± 29.62 ng/mL
Stability: Accuracy (RE%) [3, 11]: 2.22%
Stability: Mean ± SD measured concentration [3, 11]: 1,533.33 ± 37.77 ng/ml
Stability: Accuracy (RE%) [3, 12]: −0.67%
Stability: Mean ± SD measured concentration [3, 12]: 14.90 ± 0.91 ng/mL
Stability: Accuracy (RE%) [3, 13]: 6.65%
Stability: Mean ± SD measured concentration [3, 13]: 853.17 ± 38.25 ng/mL
Stability: Accuracy (RE%) [3, 14]: 1.11%
Stability: Mean ± SD measured concentration [3, 14]: 1,516.67 ± 97.50 ng/ml
Stability: Accuracy (RE%) [3, 15]: 1.56%
Stability: Mean ± SD measured concentration [3, 15]: 15.23 ± 1.43 ng/mL
Stability: Accuracy (RE%) [3, 16]: 4.15%
Stability: Mean ± SD measured concentration [3, 16]: 833.17 ± 38.43 ng/mL
Stability: Accuracy (RE%) [3, 17]: −1.78%
Stability: Mean ± SD measured concentration [3, 17]: 1,473.33 ± 93.31 ng/ml
decrease of mRNA expression of P-gp (P-gp; rat intestine): 22.77%
decrease of mRNA expression of P-gp (P-gp; rat liver): 61.19%
decrease of mRNA expression of Oatp1b2 (Oatp1b2): 37.43%
